What was measured:
Test in all cases: NCI-60 single-dose antiproliferative screen
Type in all cases: cell-based
UACC-257 = settings: Homo sapiens, UACC-257, 48 h, read-out: growth percent
Outline: (§1)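 Cells grown in RPMI 1640 with 5% FBS and 2 mM L-glutamine, plated and held 24 h at 37 °C; time-zero plates TCA-fixed. DMSO stocks were diluted in gentamicin-containing medium to a final 10^-5 M, with a DMSO-only control. Exposure 48 h, 5% CO2. Adherent cells TCA-fixed 1 h at 4 °C, stained with 0.4% SRB, solubilised in 10 mM Trizma base, read at 515 nm. Growth percent derived from ODtzero, ODtest and ODctrl.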

RPMI-8226 = settings: Homo sapiens, RPMI-8226, 48 h, read-out: growth percent
Outline: (§2)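 NCI-60 protocol. Lines were grown in RPMI 1640 with 5% FBS and 2 mM L-glutamine, plated and incubated 24 h at 37 °C; time-zero plates were TCA-fixed. The test compound was dissolved in DMSO, diluted in medium with 50 μg/mL gentamicin and given once at a final 10^-5 M (DMSO control) for 48 h. Cells were fixed with cold TCA (1 h, 4 °C) and stained with 0.4% SRB in 1% acetic acid for 10 min. Dye was dissolved in 10 mM Trizma base and read at 515 nm. Growth percent was calculated from time-zero, test and control ODs.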

SK-MEL-5 = settings: Homo sapiens, SK-MEL-5, 48 h, read-out: growth percent
Outline: as §1

LOX IMVI = settings: Homo sapiens, 48 h, read-out: growth percent
Outline: as §2

HT29 = settings: Homo sapiens, HT-29, 48 h, read-out: growth percent
Outline: as §2

NCI-H226 = settings: Homo sapiens, NCI-H226, 48 h, read-out: growth percent
Outline: as §2

BT-549 = settings: Homo sapiens, BT-549, 48 h, read-out: growth percent
Outline: as §2

SF-268 = settings: Homo sapiens, SF-268, 48 h, read-out: growth percent
Outline: as §2

OVCAR-4 = settings: Homo sapiens, OVCAR-4, 48 h, read-out: growth percent
Outline: as §2

CCRF-CEM = settings: Homo sapiens, 48 h, read-out: growth percent
Outline: as §2

NCI-H322M = settings: Homo sapiens, 48 h, read-out: growth percent
Outline: as §2

COLO205 = settings: Homo sapiens, COLO 205, 48 h, read-out: growth percent
Outline: as §2

CAKI-1 = settings: Homo sapiens, CAKI-1, 48 h, read-out: growth percent
Outline: as §2

M14 = settings: Homo sapiens, M14, 48 h, read-out: growth percent
Outline: as §2

NCI-H460 = settings: Homo sapiens, NCI-H460, 48 h, read-out: growth percent
Outline: as §2

MDA-MB-435 = settings: Homo sapiens, MDA-MB-435, 48 h, read-out: growth percent
Outline: as §2

OVCAR-8 = settings: Homo sapiens, OVCAR-8, 48 h, read-out: growth percent
Outline: as §2

RXF 393 = settings: Homo sapiens, RXF 393, 48 h, read-out: growth percent
Outline: as §2

HOP-92 = settings: Homo sapiens, HOP-92, 48 h, read-out: growth percent
Outline: as §2

KM12 = settings: Homo sapiens, KM12, 48 h, read-out: growth percent
Outline: as §2

NCI-H23 = settings: Homo sapiens, NCI-H23, 48 h, read-out: growth percent
Outline: as §2

TK-10 = settings: Homo sapiens, TK-10, 48 h, read-out: growth percent
Outline: as §1

MCF-7 = settings: Homo sapiens, MCF7, 48 h, read-out: growth percent
Outline: as §2

IGROV1 = settings: Homo sapiens, IGROV-1, 48 h, read-out: growth percent
Outline: as §2

DU-145 = settings: Homo sapiens, DU-145, 48 h, read-out: growth percent
Outline: as §2

UO-31 = settings: Homo sapiens, UO-31, 48 h, read-out: growth percent
Outline: as §1

SF-539 = settings: Homo sapiens, SF-539, 48 h, read-out: growth percent
Outline: as §1

OVCAR-3 = settings: Homo sapiens, OVCAR-3, 48 h, read-out: growth percent
Outline: as §2

SNB-75 = settings: Homo sapiens, SNB-75, 48 h, read-out: growth percent
Outline: as §1

SN12C = settings: Homo sapiens, 48 h, read-out: growth percent
Outline: as §1

U251 = settings: Homo sapiens, U-251, 48 h, read-out: growth percent
Outline: as §1

UACC-62 = settings: Homo sapiens, UACC-62, 48 h, read-out: growth percent
Outline: as §1

HCT-15 = settings: Homo sapiens, HCT-15, 48 h, read-out: growth percent
Outline: as §2

SW-620 = settings: Homo sapiens, SW-620, 48 h, read-out: growth percent
Outline: as §1

SK-MEL-2 = settings: Homo sapiens, SK-MEL-2, 48 h, read-out: growth percent
Outline: as §1

| SMILES | activity at 10 µM (UACC-257) [%] | activity at 10 µM (RPMI-8226) [%] | activity at 10 µM (SK-MEL-5) [%] | activity at 10 µM (LOX IMVI) [%] | activity at 10 µM (HT29) [%] | activity at 10 µM (NCI-H226) [%] | activity at 10 µM (BT-549) [%] | activity at 10 µM (SF-268) [%] | activity at 10 µM (OVCAR-4) [%] | activity at 10 µM (CCRF-CEM) [%] | activity at 10 µM (NCI-H322M) [%] | activity at 10 µM (COLO205) [%] | activity at 10 µM (CAKI-1) [%] | activity at 10 µM (M14) [%] | activity at 10 µM (NCI-H460) [%] | activity at 10 µM (MDA-MB-435) [%] | activity at 10 µM (OVCAR-8) [%] | activity at 10 µM (RXF 393) [%] | activity at 10 µM (HOP-92) [%] | activity at 10 µM (KM12) [%] | also measured |
| --- | --- | --- | --- | --- | --- | --- | --- | --- | --- | --- | --- | --- | --- | --- | --- | --- | --- | --- | --- | --- | --- |
| COc1cc(CNC(=O)CCCC/C=C/C(C)C)ccc1OCc1cn(-c2ccc(Cl)c(Cl)c2)nn1 [14d, (E)-N-(4-((1-(3,4-Dichlorophenyl)-1H-1,2,3-triazol-4-yl)methoxy)-3-methoxybenzyl)-8-methylnon-6-enamide] | 89.2 | 78.1 | 81.6 | 87 | 99.4 | 76.6 | 91.8 | 93.3 | 69.5 | 84.7 | 93.2 | 111 | 58.3 | 92.7 | 101 | 94.2 | 91 | 101 | 78.7 | 100 | activity at 10 µM (NCI-H23): 93.2%; activity at 10 µM (TK-10): 88.6%; activity at 10 µM (MCF-7): 95.3%; activity at 10 µM (IGROV1): 104%; activity at 10 µM (DU-145): 86.5%; activity at 10 µM (UO-31): 103%; activity at 10 µM (SF-539): 96.1%; activity at 10 µM (OVCAR-3): 92.4%; activity at 10 µM (SNB-75): 79.1%; activity at 10 µM (SN12C): 113%; activity at 10 µM (U251): 91.9%; activity at 10 µM (UACC-62): 75.6%; activity at 10 µM (HCT-15): 93.6%; activity at 10 µM (SW-620): 96.1%; activity at 10 µM (SK-MEL-2): 108% |
| COc1cc(CNC(=O)CCCC/C=C/C(C)C)ccc1OCc1cn(-c2ccccc2Cl)nn1 [14c, (E)-N-(4-((1-(2-Chlorophenyl)-1H-1,2,3-triazol-4-yl)methoxy)-3-methoxybenzyl)-8-methylnon-6-enamide] | 87.9 | 75.5 | 89.8 | 89.9 | 98.2 | 81.8 | 90.8 | 87.8 | 87.9 | 87.9 | 89.4 | 106 | 93.4 | 92.6 | 101 | 103 | 89.6 | 105 | 80.1 | 97.7 | activity at 10 µM (NCI-H23): 93.6%; activity at 10 µM (TK-10): 94.6%; activity at 10 µM (MCF-7): 97.2%; activity at 10 µM (IGROV1): 98.8%; activity at 10 µM (DU-145): 99.2%; activity at 10 µM (UO-31): 75.2%; activity at 10 µM (SF-539): 104%; activity at 10 µM (OVCAR-3): 101%; activity at 10 µM (SNB-75): 87.3%; activity at 10 µM (SN12C): 94.5%; activity at 10 µM (U251): 85.7%; activity at 10 µM (UACC-62): 73.3%; activity at 10 µM (HCT-15): 94.1%; activity at 10 µM (SW-620): 100%; activity at 10 µM (SK-MEL-2): 91% |
| COc1cc(CNC(=O)CCCC/C=C/C(C)C)ccc1OCc1cn(-c2ccc(C)c(C)c2)nn1 [14p, (E)-N-(4-((1-(3,4-Dimethylphenyl)-1H-1,2,3-triazol-4-yl)methoxy)-3-methoxybenzyl)-8-methylnon-6-enamide] | 81.9 | 67.3 | 81.5 | 84.5 | 97.8 | 86.9 | 93.7 | 94.6 | 84.9 | 75.5 | 101 | 106 | 94.3 | 93.5 | 86.5 | 104 | 83.3 | 98.2 | 80.4 | 97.5 | activity at 10 µM (NCI-H23): 74.9%; activity at 10 µM (TK-10): 109%; activity at 10 µM (MCF-7): 86.9%; activity at 10 µM (IGROV1): 98.8%; activity at 10 µM (DU-145): 108%; activity at 10 µM (UO-31): 75.7%; activity at 10 µM (SF-539): 105%; activity at 10 µM (OVCAR-3): 100%; activity at 10 µM (SNB-75): 91%; activity at 10 µM (SN12C): 88.4%; activity at 10 µM (U251): 88.3%; activity at 10 µM (UACC-62): 75.1%; activity at 10 µM (HCT-15): 71.2%; activity at 10 µM (SW-620): 95.2%; activity at 10 µM (SK-MEL-2): 90.3% |
| COc1cc(CNC(=O)CCCC/C=C/C(C)C)ccc1OCc1cn(-c2ccc(F)cc2)nn1 [14h, (E)-N-(4-((1-(4-Fluorophenyl)-1H-1,2,3-triazol-4-yl)methoxy)-3-methoxybenzyl)-8-methylnon-6-enamide] | 90.2 | 68.4 | 83.7 | 84.2 | 106 | 74.2 | 91 | 87.2 | 82.2 | 79.7 | 91.8 | 120 | 88.4 | 94 | 75.7 | 98.8 | 71.5 | 95.3 | 66.2 | 94.5 | activity at 10 µM (NCI-H23): 81.4%; activity at 10 µM (TK-10): 103%; activity at 10 µM (MCF-7): 89.3%; activity at 10 µM (IGROV1): 97%; activity at 10 µM (DU-145): 96.1%; activity at 10 µM (UO-31): 86%; activity at 10 µM (SF-539): 92.2%; activity at 10 µM (OVCAR-3): 96.4%; activity at 10 µM (SNB-75): 83.5%; activity at 10 µM (SN12C): 82.4%; activity at 10 µM (U251): 83.9%; activity at 10 µM (UACC-62): 71.9%; activity at 10 µM (HCT-15): 89.6%; activity at 10 µM (SW-620): 91%; activity at 10 µM (SK-MEL-2): 111% |

Source: paper PMC9476207 (ACS Omega, 2022)
